Data published in ChEMBL document CHEMBL1127343, “"Glycylcyclines". 3. 9-Aminodoxycyclinecarboxamides” (1994).
In brackets after ≈: the same amount, converted by molar mass.

How the values were obtained:
Assay type in all cases: functional
[1] = test system: Escherichia coli; experiment: In vitro antibacterial activity was measured on gram negative bacteria Escherichia coli J3272 tet-D(efflux resistance) cell lines
[2] = test system: Staphylococcus aureus; experiment: In vitro antibacterial activity was measured on gram positive bacteria Staphylococcus aureus UBMS 90-3 sensitive cell lines
In short: (§1)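 MIC by agar dilution on Mueller-Hinton II agar; inoculum (1–5) × 10^5 CFU/mL; antibiotic range 32–0.004 μg/mL; plates incubated 18 h at 35 °C in forced-air incubator. MIC taken as lowest concentration inhibiting growth. Tetracycline, minocycline and doxycycline run as standards in each assay.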

[3] = test system: Escherichia coli; experiment: In vitro antibacterial activity was measured on gram negative bacteria Escherichia coli UBMS 90-4 tet-M (ribosomal protection) cell lines
In short: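 Agar dilution MIC on Mueller-Hinton II agar. Inoculum (1–5) × 10^5 CFU/mL, drug range 32–0.004 μg/mL. Plates incubated 18 h at 35 °C in a forced-air incubator. MIC is the lowest concentration that inhibits growth. The strain panel covered tetracycline-sensitive and -resistant strains. Tetracycline, minocycline and doxycycline were run as standards in each assay.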

[4] = test system: Escherichia coli; experiment: In vitro antibacterial activity was measured on gram negative bacteria Escherichia coli PRP-1 tet-a(efflux resistance) cell lines
[5] = test system: Staphylococcus aureus; experiment: In vitro antibacterial activity was measured on gram positive bacteria Staphylococcus aureus UBMS 90-1 tet-M (ribosomal protection) cell lines; in short: as §1
[6] = test system: Escherichia coli; experiment: In vitro antibacterial activity was measured on gram negative bacteria Escherichia coli J3272 tet-C(efflux resistance) cell lines
[7] = test system: Escherichia coli; experiment: In vitro antibacterial activity was measured on gram negative bacteria Escherichia coli UBMS 88-1 tet-B(efflux resistance) cell lines
[8] = test system: Staphylococcus aureus; experiment: In vitro antibacterial activity was measured on gram positive bacteria Staphylococcus aureus smith cell lines; in short: as §1
[9] = test system: Escherichia coli; experiment: In vitro antibacterial activity was measured on gram negative bacteria Escherichia coli UBMS 90-5 sensitive cell lines; in short: as §1
[10] = test system: Staphylococcus aureus; experiment: In vitro antibacterial activity was measured on gram positive bacteria Staphylococcus aureus UBMS 88-7 tet-k(efflux resistance) cell lines

| SMILES | MIC [1] [µg/mL] | MIC [2] [µg/mL] | MIC [3] [µg/mL] | MIC [4] [µg/mL] | MIC [5] [µg/mL] | MIC [6] [µg/mL] | MIC [7] [µg/mL] | MIC [8] [µg/mL] | MIC [9] [µg/mL] | MIC [10] [µg/mL] |
| --- | --- | --- | --- | --- | --- | --- | --- | --- | --- | --- |
| CN[C@@H](CC(C)C)C(=O)Nc1ccc2c(c1O)C(=O)C1=C(O)[C@]3(O)C(O)=C(C(N)=O)C(=O)[C@@H](N(C)C)C3[C@@H](O)C1[C@H]2C (stereo not given in full) | 2 (≈ 3.41 µM) | 1 (≈ 1.7 µM) | 4 (≈ 6.82 µM) | 16 (≈ 27.3 µM) | 2 (≈ 3.41 µM) | 8 (≈ 13.6 µM) | 8 (≈ 13.6 µM) | 2 (≈ 3.41 µM) | 4 (≈ 6.82 µM) |  |
| CC(C)[C@H](N)C(=O)Nc1ccc2c(c1O)C(=O)C1=C(O)[C@]3(O)C(O)=C(C(N)=O)C(=O)[C@@H](N(C)C)C3[C@@H](O)C1[C@H]2C (stereo not given in full) | 1 (≈ 1.79 µM) | 0.5 (≈ 0.895 µM) | 2 (≈ 3.58 µM) | 32 (≈ 57.3 µM) | 2 (≈ 3.58 µM) | 8 (≈ 14.3 µM) | 4 (≈ 7.16 µM) | 1 (≈ 1.79 µM) | 2 (≈ 3.58 µM) | 8 (≈ 14.3 µM) |
| C[C@H]1c2ccc(NC(=O)[C@@H](N)Cc3ccccc3)c(O)c2C(=O)C2=C(O)[C@]3(O)C(O)=C(C(N)=O)C(=O)[C@@H](N(C)C)C3[C@@H](O)C21 (stereo not given in full) | 1 (≈ 1.65 µM) | 0.5 (≈ 0.824 µM) | 2 (≈ 3.3 µM) | 8 (≈ 13.2 µM) | 1 (≈ 1.65 µM) |  |  | 0.25 (≈ 0.412 µM) | 4 (≈ 6.59 µM) | 4 (≈ 6.59 µM) |
| C[C@H]1c2ccc(NC(=O)[C@H](N)Cc3ccccc3)c(O)c2C(=O)C2=C(O)[C@]3(O)C(O)=C(C(N)=O)C(=O)[C@@H](N(C)C)C3[C@@H](O)C21 (stereo not given in full) | 1 (≈ 1.65 µM) | 1 (≈ 1.65 µM) | 2 (≈ 3.3 µM) | 16 (≈ 26.4 µM) | 8 (≈ 13.2 µM) |  |  | 0.5 (≈ 0.824 µM) | 4 (≈ 6.59 µM) | 16 (≈ 26.4 µM) |
| C[C@H]1c2ccc(NC(=O)[C@@H]3CCCN3)c(O)c2C(=O)C2=C(O)[C@]3(O)C(O)=C(C(N)=O)C(=O)[C@@H](N(C)C)C3[C@@H](O)C21 (stereo not given in full) | 1 (≈ 1.8 µM) | 1 (≈ 1.8 µM) | 2 (≈ 3.59 µM) | 16 (≈ 28.7 µM) | 4 (≈ 7.19 µM) | 8 (≈ 14.4 µM) | 4 (≈ 7.19 µM) | 2 (≈ 3.59 µM) | 2 (≈ 3.59 µM) |  |
| CC(C)C[C@H](N)C(=O)Nc1ccc2c(c1O)C(=O)C1=C(O)[C@]3(O)C(O)=C(C(N)=O)C(=O)[C@@H](N(C)C)C3CC1C2 (stereo not given in full) | 1 (≈ 1.84 µM) | 1 (≈ 1.84 µM) | 2 (≈ 3.69 µM) | 4 (≈ 7.37 µM) | 1 (≈ 1.84 µM) | 4 (≈ 7.37 µM) | 4 (≈ 7.37 µM) | 2 (≈ 3.69 µM) | 2 (≈ 3.69 µM) |  |
| C[C@H]1c2ccc(NC(=O)[C@@H](N)CC3CCCCC3)c(O)c2C(=O)C2=C(O)[C@]3(O)C(O)=C(C(N)=O)C(=O)[C@@H](N(C)C)C3[C@@H](O)C21 (stereo not given in full) | 2 (≈ 3.26 µM) | 0.5 (≈ 0.816 µM) | 4 (≈ 6.53 µM) | 8 (≈ 13.1 µM) | 8 (≈ 13.1 µM) | 8 (≈ 13.1 µM) | 8 (≈ 13.1 µM) | 1 (≈ 1.63 µM) | 4 (≈ 6.53 µM) | 2 (≈ 3.26 µM) |
| C[C@H]1c2ccc(NC(=O)CNC(C)(C)C)c(O)c2C(=O)C2=C(O)[C@]3(O)C(O)=C(C(N)=O)C(=O)[C@@H](N(C)C)C3[C@@H](O)C21 (stereo not given in full) |  | 0.25 (≈ 0.437 µM) | 0.5 (≈ 0.873 µM) | 1 (≈ 1.75 µM) | 1 (≈ 1.75 µM) | 1 (≈ 1.75 µM) | 1 (≈ 1.75 µM) | 0.5 (≈ 0.873 µM) | 0.5 (≈ 0.873 µM) | 2 (≈ 3.49 µM) |
| C[C@H]1c2ccc(NC(=O)[C@@H](N)Cc3ccc(O)cc3)c(O)c2C(=O)C2=C(O)[C@]3(O)C(O)=C(C(N)=O)C(=O)[C@@H](N(C)C)C3[C@@H](O)C21 (stereo not given in full) |  | 0.5 (≈ 0.803 µM) | 8 (≈ 12.8 µM) | 32 (≈ 51.4 µM) | 4 (≈ 6.42 µM) | 16 (≈ 25.7 µM) | 16 (≈ 25.7 µM) | 1 (≈ 1.61 µM) | 8 (≈ 12.8 µM) | 32 (≈ 51.4 µM) |
| CC[C@H](C)[C@H](N)C(=O)Nc1ccc2c(c1O)C(=O)C1=C(O)[C@]3(O)C(O)=C(C(N)=O)C(=O)[C@@H](N(C)C)C3[C@@H](O)C1[C@H]2C (stereo not given in full) | 0.5 (≈ 0.873 µM) | 0.25 (≈ 0.437 µM) | 1 (≈ 1.75 µM) | 16 (≈ 27.9 µM) | 1 (≈ 1.75 µM) | 4 (≈ 6.99 µM) | 2 (≈ 3.49 µM) | 1 (≈ 1.75 µM) | 1 (≈ 1.75 µM) | 2 (≈ 3.49 µM) |
| CN(C)CC(=O)Nc1ccc2c(c1O)C(=O)C1=C(O)[C@]3(O)C(O)=C(C(N)=O)C(=O)[C@@H](N(C)C)[C@@H]3CC1C2 (stereo not given in full) |  | 0.12 (≈ 0.233 µM) | 0.25 (≈ 0.486 µM) | 2 (≈ 3.89 µM) | 0.25 (≈ 0.486 µM) | 2 (≈ 3.89 µM) | 1 (≈ 1.94 µM) | 0.12 (≈ 0.233 µM) | 0.25 (≈ 0.486 µM) | 1 (≈ 1.94 µM) |
